# Results collected from several papers.
# Lines come from different studies, so protocols differ.
# Target: Serine/threonine-protein kinase 38 (STK38, Homo sapiens, UniProt Q15208)
SMILES,assay,system,conditions,measurement,value
O=C1NC(=O)c2cc(Nc3ccc(F)cc3)c(Nc3ccc(F)cc3)cc21,cell-free assay,,0.5 µM,remaining signal,85.5%
Cn1c2c(Cl)c(Cl)ccc2c2cn[nH]c(=O)c21,"thermal stability, DSF",,10 µM,ΔTm,0 °C
O=C(Nc1cnn(-c2csc(C(=O)NC3COC3)c2)c1)Nc1ccccc1Cl,"enzyme activity, inhibitor",,5 µM,remaining activity,99.2%
CCC1(CC)NC(=O)c2c(c3ccc(Cl)c(Cl)c3n2C)C1C#N (stereo not shown),"thermal stability, DSF",,10 µM,ΔTm,1.1 °C
O=C(Nc1cnn(-c2csc(C(=O)NC3COC3)c2)c1)Nc1c(F)cccc1Cl,"enzyme activity, inhibitor",,5 µM,remaining activity,95.5%
Nc1ncnc2occ(-c3ccc(NC(=O)Nc4cc(C(F)(F)F)ccc4F)cc3)c12,"cell-free assay, inhibitor",,20 µM,remaining signal,31%
CC(C)(O)[C@H]1CC[C@H](Nc2ccc3ncc(-c4cccc(C(F)(F)F)c4)n3n2)CC1,"enzyme activity, inhibitor",,1 µM,remaining activity,96.7%
Cn1c2c(c3ccc(Cl)c(Cl)c31)C(C#N)C1(CCOCC1)NC2=O (stereo not shown),"thermal stability, DSF",,10 µM,ΔTm,0 °C
Cc1cc(NC(=O)c2cccc(S(F)(F)(F)(F)F)c2)cc(-n2ccn3nc(-c4cccnc4)cc23)c1,"cell-free assay, competition with immobilised ligand",,1 µM,remaining binding,92.3%
COc1cc2c(N3CCN(C(=O)Nc4ccc(OC(C)C)cc4)CC3)ncnc2cc1OCCCN1CCCCC1,cell-free assay,,0.5 µM,remaining signal,99.1%
Cc1nc(Cc2cccc(C(F)(F)F)c2)sc1-c1ccc(C(N)=O)nc1,"cell-free assay, competition with immobilised ligand",,1 µM,remaining binding,81%
Cn1c2c(Cl)c(Cl)ccc2c2cc[nH]c(=O)c21,"thermal stability, DSF",,10 µM,ΔTm,0 °C
Cc1ccc(C(=O)Nc2ccc(CN3CCN(C)CC3)c(C(F)(F)F)c2)cc1C#Cc1cnc2cccnn12,"enzyme activity, inhibitor",,23.5 nM,remaining activity,78%
NS(=O)(=O)c1cc(NC(=O)C2(c3ccccc3Cl)CC2)ccc1Oc1cccc(Cl)c1,"cell-free assay, competition with immobilised ligand",,1 µM,remaining binding,81%
c1nc2c(Nc3ccc4c(c3)OCCO4)nc(Nc3ccc4c(c3)OCCO4)nc2[nH]1,"enzyme activity, inhibitor",,10 µM,activity vs control,73%
CCCOc1ccc([C@@H]2[C@@H](C(=O)O)[C@H](c3ccc4c(c3)OCO4)CN2CC(=O)Nc2c(CC)cccc2CC)cc1,"cell-free assay, competition with immobilised ligand",,1 µM,remaining binding,83%
Cn1c2c(Cl)c(Cl)ccc2c2cc(N)[nH]c(=O)c21,"thermal stability, DSF",,10 µM,ΔTm,-0.2 °C
O=C(Nc1cnc(Oc2ccc(F)cc2)nc1)N1CCc2ncccc2[C@@H]1c1ccc(F)cc1,"cell-free assay, competition with immobilised ligand",,1 µM,remaining binding,91%
CCN1CCN(Cc2ccc(NC(=O)c3ccc(C)c(Oc4ccnc5[nH]ccc45)c3)cc2C(F)(F)F)CC1,"target engagement in cells, inhibitor, chemoproteomics",A-375,50 nM,inhibition,-11.4%
